# Columns and labels:
# Assay type in all cases: functional
# [1] = system: SK-MEL-2; experiment: Growth inhibition of human SK-MEL-2 cells after 48 hrs by sulforhodamine B assay; conditions: SK-MEL-2, 48 h
# Procedure, shortened: (§1)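 NCI 60-cell-line panel. Cells were grown in medium with 5% fetal calf serum and 2 mM L-glutamine, then preincubated 24 h in plates. Compounds were added from DMSO at five 10-fold concentrations from 100 to 0.01 µM and left on cells continuously for 48 h. Cell growth was read by sulforhodamine B protein stain. GI50 is the concentration that halves net protein increase relative to control cells.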
# [2] = system: COLO 205; experiment: Growth inhibition of human COLO205 cells after 48 hrs by sulforhodamine B assay; conditions: COLO 205, 48 h
# Procedure, shortened: (§2)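 NCI 60-cell-line panel grown in RPMI-type medium with 5% fetal calf serum and 2 mM L-glutamine. Cells preincubated 24 h, then exposed continuously for 48 h to compound in DMSO at 10^-4 to 10^-8 M (five 10-fold levels). Growth read by SRB protein stain. GI50 is the concentration giving a 50% reduction in net protein increase relative to control cells.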
# [3] = system: PC-3; experiment: Growth inhibition of human PC3 cells after 48 hrs by sulforhodamine B assay; conditions: PC-3, 48 h; procedure, shortened: as §1
# [4] = system: HCT-116; experiment: Growth inhibition of human HCT116 cells after 48 hrs by sulforhodamine B assay; conditions: HCT-116, 48 h; procedure, shortened: as §2
# [5] = system: Rattus norvegicus; experiment: Antiinflammatory activity in Wistar rat assessed as inhibition of carrageenan-induced paw edema at 0.05 mmol/kg, po administered 30 mins prior challenge measured after 3 hrs
# Procedure, shortened: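 Wistar rats of either sex, 150–175 g, fasted 16 h, 6 per group. Dosed orally at 0.05 mmol/kg, suspended in 1% CMC in water (10 ml/kg). 30 min later, 0.1 ml of 1% carrageenan in saline injected subplantar into the left hind paw. Paw volume read by plethysmometer at 0, 3 and 5 h. % inhibition = (1 − Vt/Vc) × 100 against the vehicle group.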
# [6] = system: MCF7; experiment: Growth inhibition of human MCF7 cells after 48 hrs by sulforhodamine B assay; conditions: MCF7, 48 h; procedure, shortened: as §2
# [7] = system: SNB-19; experiment: Growth inhibition of human SNB19 cells assessed as cell growth at 10 uM after 48 hrs by sulforhodamine B assay; conditions: SNB-19, 48 h, read-out: Activity
# [8] = system: HCT-116; experiment: Growth inhibition of human HCT116 cells assessed as cell growth at 10 uM after 48 hrs by sulforhodamine B assay; conditions: HCT-116, 48 h, read-out: Activity
# [9] = system: SW-620; experiment: Growth inhibition of human SW620 cells after 48 hrs by sulforhodamine B assay; conditions: SW-620, 48 h
# Procedure, shortened: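 NCI 60-line panel. Cells were grown in medium with 5% fetal calf serum and 2 mM L-glutamine and preincubated 24 h in plates. Compound in DMSO was added at 10^-4 to 10^-8 M (five 10-fold levels), with continuous exposure for 48 h. Growth was read by SRB protein staining. GI50 is the concentration giving 50% reduction in net protein increase versus control cells.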
# [10] = system: SN12C; experiment: Growth inhibition of human SN12C cells after 48 hrs by sulforhodamine B assay
# Procedure, shortened: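 Part of the NCI 60-cell-line panel. Cells were grown in 1640 medium with 5% fetal calf serum and 2 mM L-glutamine, then preincubated 24 h before compound was added. Compounds in DMSO were tested at five concentrations (100, 10, 1, 0.1, 0.01 µM) with 48 h continuous exposure. Read-out was SRB protein staining; GI50 is the concentration halving the net protein increase versus control.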
# [11] = system: A498; experiment: Growth inhibition of human A498 cells after 48 hrs by sulforhodamine B assay; conditions: A498, 48 h; procedure, shortened: as §2
# [12] = system: DU-145; experiment: Growth inhibition of human DU145 cells assessed as cell growth at 10 uM after 48 hrs by sulforhodamine B assay; conditions: DU-145, 48 h, read-out: Activity
# [13] = system: OVCAR-5; experiment: Growth inhibition of human OVCAR5 cells assessed as cell growth at 10 uM after 48 hrs by sulforhodamine B assay; conditions: OVCAR-5, 48 h, read-out: Activity
# [14] = system: SK-MEL-2; experiment: Growth inhibition of human SK-MEL-2 cells assessed as cell growth at 10 uM after 48 hrs by sulforhodamine B assay; conditions: SK-MEL-2, 48 h, read-out: Activity
# [15] = system: OVCAR-3; experiment: Growth inhibition of human OVCAR3 cells assessed as cell growth at 10 uM after 48 hrs by sulforhodamine B assay; conditions: OVCAR-3, 48 h, read-out: Activity
# [16] = system: K562; experiment: Growth inhibition of human K562 cells assessed as cell growth at 10 uM after 48 hrs by sulforhodamine B assay; conditions: K562, 48 h, read-out: Activity
# [17] = system: PC-3; experiment: Growth inhibition of human PC3 cells assessed as cell growth at 10 uM after 48 hrs by sulforhodamine B assay; conditions: PC-3, 48 h, read-out: Activity
# [18] = system: DU-145; experiment: Growth inhibition of human DU145 cells after 48 hrs by sulforhodamine B assay; conditions: DU-145, 48 h; procedure, shortened: as §2
# [19] = Growth inhibition of human NCI-ADR-RES cells after 48 hrs by sulforhodamine B assay; procedure, shortened: as §1
# [20] = system: HT-29; experiment: Growth inhibition of human HT-29 cells assessed as cell growth at 10 uM after 48 hrs by sulforhodamine B assay; conditions: HT-29, 48 h, read-out: Activity
# [21] = system: HCT-15; experiment: Growth inhibition of human HCT15 cells after 48 hrs by sulforhodamine B assay; conditions: HCT-15, 48 h; procedure, shortened: as §2
# [22] = system: OVCAR-3; experiment: Growth inhibition of human OVCAR3 cells after 48 hrs by sulforhodamine B assay; conditions: OVCAR-3, 48 h; procedure, shortened: as §1
# [23] = system: NCI-H23; experiment: Growth inhibition of human NCI-H23 cells assessed as cell growth at 10 uM after 48 hrs by sulforhodamine B assay; conditions: NCI-H23, 48 h, read-out: Activity
# [24] = read-out: LC50 (the source's name)
compound,measurement,setting,value
Cc1ccc(C2=NN(c3ccc(S(C)(=O)=O)cc3)C(=O)CC2)cc1,GI50,[1],430 nM
same,LC50,[1],> 100000 nM
same,TGI,[1],> 100000 nM
same,GI50,[2],520 nM
same,TGI,[2],6070 nM
same,CC50,[2]; [24],> 100000 nM
same,GI50,[3],1430 nM
same,LC50,[3],> 100000 nM
same,TGI,[3],> 100000 nM
same,GI50,[4],410 nM
same,LC50 (concentration killing 50% of cells),[4],> 100000 nM
same,TGI,[4],> 100000 nM
same,inhibition in vivo at 50 µmol/kg,[5],46.7%
same,GI50,[6],1380 nM
same,LC50 (concentration killing 50% of cells),[6],> 100000 nM
same,TGI,[6],> 100000 nM
same,growth at 10 µM,[7],55%
same,growth at 10 µM,[8],17.7%
same,GI50,[9],340 nM
same,TGI,[9],> 100000 nM
same,CC50,[9]; [24],> 100000 nM
same,LC50,[10],> 100000 nM
same,GI50,[11],140 nM
same,TGI,[11],1600 nM
same,CC50,[11]; [24],> 100000 nM
same,growth at 10 µM,[12],6.77%
same,growth at 10 µM,[13],53.1%
same,growth at 10 µM,[14],6.35%
same,growth at 10 µM,[15],-14.7%
same,growth at 10 µM,[16],11.7%
same,growth at 10 µM,[17],29.3%
same,GI50,[18],2910 nM
same,TGI,[18],> 100000 nM
same,CC50,[18]; [24],> 100000 nM
same,GI50,[19],270 nM
same,LC50,[19],> 100000 nM
same,growth at 10 µM,[20],11.1%
same,GI50,[21],610 nM
same,LC50,[21],> 100000 nM
same,TGI,[21],> 100000 nM
same,GI50,[22],360 nM
same,"LC50 (lethal concentration, 50% net cell kill)",[22],> 100000 nM
same,TGI,[22],3330 nM
same,growth at 10 µM,[23],-19.6%
O=c1[nH]cc(F)c(=O)[nH]1 [FLUOROURACIL],GI50,[1],56700 nM
same,GI50,[2],150 nM
same,GI50,[3],2360 nM
same,GI50,[4],220 nM
same,GI50,[6],70 nM
same,GI50,[9],920 nM
same,GI50,[10],490 nM
same,GI50,[11],350 nM
same,GI50,[18],360 nM
same,GI50,[19],310 nM
same,GI50,[21],110 nM
same,GI50,[22],10 nM
